Measurements from ChEMBL document CHEMBL2046306, “Synthesis of 6-substituted 9-methoxy-11H-indeno[1,2-c]quinoline-11-one derivatives as potential anticancer agents” (Bioorg Med Chem, 2012).

Assays:
A549 = assay: Growth inhibition of human A549 cells after 48 hrs by sulforhodamine B assay; assay type: functional, cell-based; details: A549, 48 h
Outline: (§1)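 NCI 60-line screen. Cells grown in RPMI 1640 with 5% FBS and 2 mM L-glutamine, seeded at 5000–40,000 cells/well, preincubated 24 h at 37 °C. Five 10-fold dilutions added, highest well concentration 10E-4 M. Incubated 48 h in 5% CO₂ at 100% humidity. Sulforhodamine B read-out by optical density; GI50 taken from dose-response curves versus control.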

HCT-116 = assay: Growth inhibition of human HCT116 cells after 48 hrs by sulforhodamine B assay; assay type: functional; details: HCT-116, 48 h; outline: as §1
MCF7 = assay: Antiproliferative activity against human MCF7 cells assessed as growth at 100 uM after 48 hrs by alamar blue assay; assay type: functional; details: MCF7, 48 h, read-out: Activity
Outline: (§2)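 Single-dose prescreen in a three-line NCI panel (NCI-H460, MCF7, SF-268). Cells were inoculated and preincubated on microtiter plates, then exposed to test agent at 100 μM for 48 h. Alamar blue end-point. Growth is expressed as percent of untreated control cells.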

[1] = Growth inhibition of human Hs 578T cells after 48 hrs by sulforhodamine B assay; assay type: functional; outline: as §1
CCRF-CEM = assay: Growth inhibition of human CCRF-CEM cells after 48 hrs by sulforhodamine B assay; assay type: functional; outline: as §1
U-251 = assay: Growth inhibition of human U251 cells after 48 hrs by sulforhodamine B assay; assay type: functional; details: U-251, 48 h
Outline: (§3)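 NCI 60-line screen. Cells grown in RPMI 1640 with 5% FBS and 2 mM L-glutamine, seeded at 5000-40,000 cells/well and preincubated 24 h at 37 °C. Compounds added at five 10-fold dilutions, highest well concentration 10E-4 M. Exposure 48 h in 5% CO2 at 100% humidity. Endpoint is sulforhodamine B with optical density read-out. GI50 is the concentration giving 50% growth inhibition versus control.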

SK-MEL-5 = assay: Growth inhibition of human SK-MEL-5 cells after 48 hrs by sulforhodamine B assay; assay type: functional; details: SK-MEL-5, 48 h; outline: as §3
NCI-H460 [2] = assay: Antiproliferative activity against human NCI-H460 cells assessed as growth at 100 uM after 48 hrs by alamar blue assay; assay type: functional; details: NCI-H460, 48 h, read-out: Activity; outline: as §2
SF-268 = assay: Antiproliferative activity against human SF268 cells assessed as growth at 100 uM after 48 hrs by alamar blue assay; assay type: functional; details: SF-268, 48 h, read-out: Activity; outline: as §2
DU-145 = assay: Growth inhibition of human DU145 cells after 48 hrs by sulforhodamine B assay; assay type: functional; details: DU-145, 48 h; outline: as §1
SR = assay: Growth inhibition of human SR cells after 48 hrs by sulforhodamine B assay; assay type: functional; outline: as §3
IGROV-1 = assay: Growth inhibition of human IGROV1 cells after 48 hrs by sulforhodamine B assay; assay type: functional; details: IGROV-1, 48 h; outline: as §1
RXF 393 = assay: Growth inhibition of human RXF393 cells after 48 hrs by sulforhodamine B assay; assay type: functional; details: RXF 393, 48 h; outline: as §3
NCI-H460 [3] = assay: Growth inhibition of human NCI-H460 cells after 48 hrs by sulforhodamine B assay; assay type: functional; details: NCI-H460, 48 h; outline: as §1

Compound	GI50 (A549) [µM]	GI50 (HCT-116) [µM]	GI50 (CCRF-CEM) [µM]	GI50 (U-251) [µM]	GI50 (SK-MEL-5) [µM]	GI50 (DU-145) [µM]	IC50 (A549) [µM]	GI50 (NCI-H460 [3]) [µM]	growth at 100 µM (MCF7) [%]	GI50 [1] [µM]	growth at 100 µM (NCI-H460 [2]) [%]	growth at 100 µM (SF-268) [%]	GI50 (SR) [µM]	GI50 (IGROV-1) [µM]	GI50 (RXF 393) [µM]
COc1ccc2c(c1)/C(=N\OC(C)=O)c1c-2c(Nc2cccc(/C(C)=N/OC(C)=O)c2)nc2ccccc12	53.7	53.7	53.7	53.7	53.7	53.7	–	–	32	53.7	96	43	53.7	53.7	53.7
COc1ccc2c(c1)C(=O)c1c-2c(Nc2ccc(F)c(F)c2)nc2ccccc12	–	–	–	–	–	–	–	–	106	–	96	69	–	–	–
CO/N=C1/c2cc(OC)ccc2-c2c(Nc3cccc(/C(C)=N/OC)c3)nc3ccccc3c21	–	–	–	–	–	–	–	–	80	–	82	92	–	–	–
COc1ccc2c(c1)C(=O)c1c-2c(Nc2ccc(F)cc2F)nc2ccccc12	–	–	–	–	–	–	–	–	99	–	96	68	–	–	–
COc1ccc2c(c1)C(=O)c1c-2c(Nc2ccc(OC)c(OC)c2)nc2ccccc12	–	–	–	–	–	–	–	–	90	–	68	41	–	–	–
CO/N=C1/c2cc(OC)ccc2-c2c(Nc3ccc(/C(C)=N/OC)cc3)nc3ccccc3c21	–	–	–	–	–	–	–	–	89	–	112	108	–	–	–
COc1ccc2c(c1)C(=O)c1c-2c(Nc2ccc(C(C)=O)cc2)nc2ccccc12	39.8	39.8	39.8	39.8	39.8	39.8	–	–	61	39.8	18	11	39.8	39.8	39.8
CN(C)CCCOc1ccc(-c2nc3ccc(OCCCN(C)C)cc3c3c2-c2ccc(OCCCN(C)C)cc2C3=O)cc1	–	–	–	–	–	–	0.68	–	–	–	–	–	–	–	–
COc1ccc(Nc2nc3ccccc3c3c2-c2ccc(OC)cc2C3=O)cc1	–	–	–	–	–	–	–	–	74	–	69	65	–	–	–
COc1ccc(Nc2nc3ccccc3c3c2-c2ccc(OC)cc2C3=O)c(OC)c1	–	–	–	–	–	–	–	–	103	–	110	107	–	–	–
COc1ccc2c(c1)C(=O)c1c-2c(Nc2cccc(C(C)=O)c2)nc2ccccc12	17.7	2.63	12.9	3.09	5.25	11.8	–	23.5	17	3.16	0	7	21.4	3.63	9.77
COc1cccc(Nc2nc3ccccc3c3c2-c2ccc(OC)cc2C3=O)c1	–	–	–	–	–	–	–	–	79	–	83	87	–	–	–

Continued, in another order:

GI50 (A549) [µM]	GI50 (HCT-116) [µM]	GI50 (CCRF-CEM) [µM]	GI50 (U-251) [µM]	GI50 (SK-MEL-5) [µM]	GI50 (DU-145) [µM]	IC50 (A549) [µM]	GI50 (NCI-H460 [3]) [µM]	Compound	growth at 100 µM (MCF7) [%]	GI50 [1] [µM]	growth at 100 µM (NCI-H460 [2]) [%]	growth at 100 µM (SF-268) [%]	GI50 (SR) [µM]	GI50 (IGROV-1) [µM]	GI50 (RXF 393) [µM]
–	–	–	–	–	–	0.64	–	COc1ccc2c(c1)/C(=N\OCCCN)c1c-2c(N2CCNCC2)nc2ccccc12	–	–	–	–	–	–	–
3.47	3.47	3.47	3.47	3.47	3.47	–	–	COc1ccc2c(c1)C(=O)c1c-2c(NCCN(C)C)nc2ccccc12	0	3.47	0	6	3.47	3.47	3.47
1.45	1.48	4.17	2.29	3.8	2.04	–	29.5	COc1ccc2c(c1)/C(=N\O)c1c-2c(Nc2ccc(/C(C)=N/O)cc2)nc2ccccc12	1	7.08	0	2	1.48	15.1	< 0.01
28.2	28.2	28.2	28.2	28.2	28.2	–	–	COc1ccc2c(c1)/C(=N\O)c1c-2c(Nc2cccc(/C(C)=N/O)c2)nc2ccccc12	84	28.2	11	66	28.2	28.2	28.2
15.1	15.1	15.1	15.1	15.1	15.1	–	–	COc1ccc2c(c1)C(=O)c1c-2c(Nc2ccc(Cl)cc2)nc2ccccc12	96	15.1	10	42	15.1	15.1	15.1
52.5	52.5	52.5	52.5	52.5	52.5	–	–	COc1ccc2c(c1)/C(=N\OC(C)=O)c1c-2c(Nc2ccc(/C(C)=N/OC(C)=O)cc2)nc2ccccc12	24	52.5	37	36	52.5	52.5	52.5
